According to ChEMBL document CHEMBL1129289, “Dibenzoxepinone hydroxylamines and hydroxamic acids: dual inhibitors of cyclooxygenase and 5-lipoxygenase with potent topical antiinflammatory activity” (J Med Chem, 1996):

Key:
Format in all cases: functional
[1] = system: Mus musculus; assay: Change in arachidonic acid induced oedema in mouse ear.
How it was run: (§1)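 Male CFW Swiss Webster mice, n=6. Compound or vehicle (3:7 propylene glycol:ethanol) applied topically to the right ear, 10 µL each to outer and inner surface. After 30 min, arachidonic acid 4 mg/20 µL on the right ear and vehicle on the left.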

[2] = biological target: T1, Polyunsaturated fatty acid 5-lipoxygenase (Rattus norvegicus) (UniProt P12527); assay: (§2) Inhibition of 5-lipoxygenase by measuring 5-HETE levels in RBL-1 cell-free supernatant; conditions: concentration not given here
T1 sequence (whole entry): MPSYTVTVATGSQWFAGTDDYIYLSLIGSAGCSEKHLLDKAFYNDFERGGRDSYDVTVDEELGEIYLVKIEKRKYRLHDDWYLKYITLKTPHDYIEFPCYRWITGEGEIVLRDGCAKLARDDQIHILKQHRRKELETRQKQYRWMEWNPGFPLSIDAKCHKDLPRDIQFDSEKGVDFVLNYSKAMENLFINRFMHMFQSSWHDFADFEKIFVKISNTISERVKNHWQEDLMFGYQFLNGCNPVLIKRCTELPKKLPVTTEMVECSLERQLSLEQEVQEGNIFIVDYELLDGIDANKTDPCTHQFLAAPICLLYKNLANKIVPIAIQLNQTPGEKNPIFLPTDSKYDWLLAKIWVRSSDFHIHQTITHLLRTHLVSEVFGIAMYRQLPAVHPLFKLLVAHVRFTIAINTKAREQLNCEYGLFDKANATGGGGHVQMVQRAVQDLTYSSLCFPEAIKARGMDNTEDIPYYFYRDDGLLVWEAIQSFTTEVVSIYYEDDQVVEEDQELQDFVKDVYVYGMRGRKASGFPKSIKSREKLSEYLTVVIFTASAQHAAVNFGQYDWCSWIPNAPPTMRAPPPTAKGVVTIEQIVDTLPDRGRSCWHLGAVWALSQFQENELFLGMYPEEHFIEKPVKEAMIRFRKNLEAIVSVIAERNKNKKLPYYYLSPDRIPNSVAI
How it was run: (§3)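 Cell-free rat basophilic leukemia (RBL-1) supernatant, 150 µg protein per tube, in duplicate. Buffer: 35 mM NaH₂PO₄ pH 7.0, 5 µM ATP, 50 µM CaCl₂, 10 µM arachidonic acid. Compounds from DMSO stocks. Run at 37 °C for 10 min and stopped with citric acid. 5-HETE measured by radioimmunoassay against a standard curve. Percent change from control; some values given at 50 µM.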

[3] = biological target: T2, Polyunsaturated fatty acid 5-lipoxygenase (Rattus norvegicus, UniProt P12527); assay: as §2; how it was run: as §3
T2 sequence (P12527 whole entry): T1 sequence (whole entry)

[4] = system: Mus musculus; assay: Inhibition of arachidonic acid oedema in mouse ear.; how it was run: as §1

Row | SMILES | Change [1] | inhibition [2] | IC50 [3] | ED50 [4] | Change [4]
1 | CN(O)CCc1ccc2c(c1)C(=O)c1ccccc1CO2 | -46% | – | – | – | –
2 | CCN(O)C(=O)C(C)c1ccc2c(c1)C(=O)c1ccccc1CO2 (configuration not stated) | -38% | 94% | – | – | –
3 | CC(C(=O)N(C)O)c1ccc2c(c1)C(=O)c1ccccc1CO2 (configuration not stated) | -44% | – | 1300 nM | – | –
4 | CC(=O)N(O)Cc1ccc2c(c1)C(=O)c1ccccc1CO2 | -47% | – | 210 nM | – | –
5 | CC(C)N(O)CCc1ccc2c(c1)C(=O)c1ccccc1CO2 | -47% | – | 130 nM | – | –
6 | CN(O)CCCc1ccc2c(c1)C(=O)c1ccccc1CO2 | -53% | – | 620 nM | – | –
7 | CCN(O)CCc1ccc2c(c1)C(=O)c1ccccc1CO2 | -50% | – | 480 nM | – | –
8 | CC(C)N(O)C(=O)Cc1ccc2c(c1)C(=O)c1ccccc1CO2 | -52% | – | 1230 nM | – | –
9 | CN(O)C(=O)CCc1ccc2c(c1)C(=O)c1ccccc1CO2 | -66% | – | 10 nM | 0.69 mg ear-1 | –
10 | CN(O)C(=O)Cc1ccc2c(c1)C(=O)c1ccccc1CO2 | -63% | – | 1190 nM | – | –
11 | O=C(O)Cc1ccc2c(c1)C(=O)c1ccccc1CO2 [ISOXEPAC] | – | 1.5% | – | 55 mg ear-1 | –
12 | O=C1c2ccccc2COc2ccc(CC(=O)N(O)C3CCCCC3)cc21 | -29% | – | 670 nM | – | –
13 | CN(O)C(=O)CCc1ccc2c(c1)Cc1ccccc1CO2 | -67% | – | 20 nM | 0.7 mg ear-1 | –
14 | COc1ccc2c(c1)c(CC(=O)O)c(C)n2C(=O)c1ccc(Cl)cc1 [INDOMETHACIN] | – | – | – | 1.63 mg ear-1 | –
15 | CC(C)Cc1ccc(C(C)C(=O)O)cc1 (configuration not stated) [IBUPROFEN] | – | – | – | – | -11%
16 | CON(C)C(=O)CCc1ccc2c(c1)C(=O)c1ccccc1CO2 | -41% | – | > 50000 nM | – | –
17 | O=C(Cc1ccc2c(c1)C(=O)c1ccccc1CO2)NO | -19% | – | 9000 nM | – | –
18 | CC(=O)N(O)CCc1ccc2c(c1)C(=O)c1ccccc1CO2 | -61% | – | 190 nM | – | –
19 | CCN(O)CCc1ccc2c(c1)Cc1ccccc1CO2 | -50% | – | 320 nM | – | –
20 | CC(C)N(O)C(=O)CCc1ccc2c(c1)C(=O)c1ccccc1CO2 | -63% | – | 580 nM | – | –
21 | CCN(O)C(=O)Cc1ccc2c(c1)C(=O)c1ccccc1CO2 | -52% | – | 580 nM | – | –
22 | CN(O)C(=O)C(C)(C)Cc1ccc2c(c1)C(=O)c1ccccc1CO2 | 29% | – | 660 nM | – | –
23 | CCN(O)C(=O)CCc1ccc2c(c1)C(=O)c1ccccc1CO2 | -55% | – | 150 nM | – | –
24 | CC(Cc1ccc(O)c(O)c1)C(C)Cc1ccc(O)c(O)c1 (configuration not stated) [NORDIHYDROGUAIARETIC ACID] | – | – | – | 3.1 mg ear-1 | –
25 | CCN(O)CCc1ccc2c(c1)C(O)c1ccccc1CO2 (configuration not stated) | -47% | – | 450 nM | – | –
26 | O=C(CCCCCCCCc1ccccc1)NO | – | – | 480 nM | 2.56 mg ear-1 | –
27 | O=C1c2ccccc2COc2ccc(CCC(=O)N(O)C3CCCCC3)cc21 | -14% | – | 2000 nM | – | –
